Experimental data: ChEMBL document CHEMBL1212827, “Unnatural amino acid side chains as S1, S1', and S2' probes yield cationic antimicrobial peptides with stability toward chymotryptic degradation” (J Med Chem, 2010)
Values after ≈ are worked out from the molar mass of the structure shown. Non-standard residues stand in square brackets, D forms with d. Residues, ends and D or L forms follow the SMILES beside them. *: point of attachment. Phe(4-guanidino) = N=C(N)Nc1ccc(C[C@H](N)C(=O)O)cc1; Bip = N[C@@H](Cc1ccc(-c2ccccc2)cc1)C(=O)O; Dip = N[C@H](C(=O)O)C(c1ccccc1)c1ccccc1; Phe(4-NH2) = Nc1ccc(C[C@H](N)C(=O)O)cc1; hArg = N=C(N)NCCCC[C@H](N)C(=O)O; Agp = N=C(N)NC[C@H](N)C(=O)O; NHPhenethyl = c1ccc(CCN*)cc1; Orn = NCCC[C@H](N)C(=O)O; NHBn = c1ccc(CN*)cc1

Columns and labels:
[1] = Stability of the compound in 0.1 M NH4HCO3 buffer at pH 8.2 assessed as half life in presence of chymotrypsin; assay type: physicochemical; conditions: for half-life: chymotrypsin in NH4HCO3 buffer; for t1/2: isolated protein
In short: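 Peptide 1 mg/mL stock; chymotrypsin 1 mg per 50 mL buffer; both diluted tenfold into 0.1 M NH4HCO3 pH 8.2 and incubated at 37 °C. Aliquots quenched with water/acetonitrile 60/40 containing 0.5% TFA and run on RP-HPLC. Half-life calculated from 214 nm peak areas over the first 5 h. Under 10% degradation at 24 h counted as stable. Enzyme-free samples at 0 and 24 h served as controls.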

[2] = tested on: Escherichia coli; test: Antibacterial activity against Escherichia coli ATCC 25922; assay type: functional
[3] = tested on: Staphylococcus aureus; test: Antibacterial activity against methicillin-resistant Staphylococcus aureus ATCC 33591; assay type: functional
[4] = tested on: Staphylococcus aureus; test: Antibacterial activity against Staphylococcus aureus ATCC 25923; assay type: functional
[5] = Toxicity in human RBC assessed as hemolysis at 1 mM after 30 mins relative to control; assay type: cell-based, Erythrocyte; conditions: red blood cells (RBC), read-out: Activity
In short: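 Fresh heparinized human erythrocytes, washed in normal saline. Peptides at 25–1000 μg/mL with 1% v/v final erythrocytes, 30 min at 37 °C with agitation. Supernatant OD read at 405 nm. Saline served as 0% and 1% Triton X as 100% hemolysis; percent lysis taken relative to their difference.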

[6] = Binding affinity to chymotrypsin by isothermal titration […]
In short: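 Isothermal titration calorimetry at 25 °C in 0.1 M NH4HCO3 pH 8.2. Peptide (2.1 mM in syringe) injected in 20 aliquots of 5 μL into stirred (150 rpm) chymotrypsin (0.1 mM), 400 s between injections. First injection point discarded. KD fitted from heats of interaction.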

Compound | half-life [1] [min] | Activity [2] [µM] | MIC [3] [µM] | MIC [4] [µM] | hemolysis at 0.5 h, 1000 µM [5] [%] | t1/2 [1] | Kd [6] [µM]
N=C(N)NCCCC[C@H](NC(=O)[C@H](Cc1c[nH]c2ccccc12)NC(=O)[C@@H](N)CCCNC(=N)N)C(=O)NCc1ccccc1 (H-Arg-Trp-[hArg]-NHBn) | 60 | >200 | 52 (≈ 32.2 µg/mL) | 78 (≈ 48.3 µg/mL) | – | – | –
N=C(N)NCCC[C@H](N)C(=O)N[C@@H](Cc1ccc(NC(=N)N)cc1)C(=O)N[C@@H](Cc1c[nH]c2ccccc12)C(=O)NCc1ccccc1 (H-Arg-[Phe(4-guanidino)]-Trp-NHBn) | – | >200 | 15 (≈ 9.81 µg/mL) | 50 (≈ 32.7 µg/mL) | > 2 | Stable | –
N=C(N)NCCC[C@H](N)C(=O)N[C@@H](Cc1c[nH]c2ccccc12)C(=O)N[C@@H](Cc1ccc(NC(=N)N)cc1)C(=O)NCc1ccccc1 (H-Arg-Trp-[Phe(4-guanidino)]-NHBn) | 240 | >200 | 10 (≈ 6.54 µg/mL) | 50 (≈ 32.7 µg/mL) | – | – | –
N=C(N)NCCC[C@H](N)C(=O)N[C@@H](Cc1ccc(N)cc1)C(=O)N[C@@H](Cc1c[nH]c2ccccc12)C(=O)NCc1ccccc1 (H-Arg-[Phe(4-NH2)]-Trp-NHBn) | 1020 | >200 | 79 (≈ 48.3 µg/mL) | 157 (≈ 96 µg/mL) | – | – | –
NC(=O)[C@H](CCCN=C(N)N)NC(=O)[C@H](Cc1c[nH]c2ccccc12)NC(=O)[C@@H](N)CCCN=C(N)N (H-Arg-Trp-Arg-NH2) | 300 | >200 | > 200 | > 200 | > 134 | – | –
N=C(N)NCCC[C@H](NC(=O)[C@@H](NC(=O)[C@@H](N)CCCNC(=N)N)C(c1ccccc1)c1ccccc1)C(=O)NCc1ccccc1 (H-Arg-[Dip]-Arg-NHBn) | – | >200 | 10 (≈ 6.43 µg/mL) | 25 (≈ 16.1 µg/mL) | > 10 | Stable | –
N=C(N)NCCC[C@H](N)C(=O)N[C@@H](Cc1c[nH]c2ccccc12)C(=O)N[C@@H](CCCCN)C(=O)NCc1ccccc1 (H-Arg-Trp-Lys-NHBn) | 240 | >200 | 54 (≈ 31.2 µg/mL) | 163 (≈ 94.2 µg/mL) | – | – | –
N=C(N)NCCC[C@H](NC(=O)[C@H](Cc1c[nH]c2ccccc12)NC(=O)[C@@H](N)CCCNC(=N)N)C(=O)NCCc1ccccc1 (H-Arg-Trp-Arg-NHPhenethyl) | 30 | >200 | 26 (≈ 16.1 µg/mL) | 52 (≈ 32.2 µg/mL) | – | – | –
N=C(N)NCCC[C@H](N)C(=O)N[C@@H](Cc1c[nH]c2ccccc12)C(=O)N[C@@H](Cc1ccc(N)cc1)C(=O)NCc1ccccc1 (H-Arg-Trp-[Phe(4-NH2)]-NHBn) | – | >200 | 79 (≈ 48.3 µg/mL) | 157 (≈ 96 µg/mL) | > 5 | Stable | –
N=C(N)NCCC[C@H](N)C(=O)N[C@@H](Cc1c[nH]c2ccccc12)C(=O)N[C@@H](CNC(=N)N)C(=O)NCc1ccccc1 (H-Arg-Trp-[Agp]-NHBn) | – | >200 | 16 (≈ 9.24 µg/mL) | 54 (≈ 31.2 µg/mL) | > 2 | Stable | 61.1
N=C(N)NCCC[C@H](NC(=O)[C@H](Cc1ccc(-c2ccccc2)cc1)NC(=O)[C@@H](N)CCCNC(=N)N)C(=O)NCc1ccccc1 (H-Arg-[Bip]-Arg-NHBn) | – | >200 | 15 (≈ 9.64 µg/mL) | 10 (≈ 6.43 µg/mL) | > 5 | Stable | 18.4
N=C(N)NCCC[C@H](NC(=O)[C@@H](N)CCCNC(=N)N)C(=O)N[C@@H](Cc1c[nH]c2ccccc12)C(=O)NCc1ccccc1 (H-Arg-Arg-Trp-NHBn) | 420 | >200 | 26 (≈ 15.7 µg/mL) | 79 (≈ 47.9 µg/mL) | – | – | –
N=C(N)NCCC[C@H](NC(=O)[C@H](Cc1ccccc1)NC(=O)[C@@H](N)CCCNC(=N)N)C(=O)NCc1ccccc1 (H-Arg-Phe-Arg-NHBn) | 180 | >200 | 83 (≈ 47 µg/mL) | 165 (≈ 93.5 µg/mL) | – | – | –
N=C(N)NCCC[C@H](N)C(=O)N[C@@H](Cc1c[nH]c2ccccc12)C(=O)N[C@@H](CCCN)C(=O)NCc1ccccc1 (H-Arg-Trp-[Orn]-NHBn) | 1200 | >200 | 55 (≈ 31 µg/mL) | 110 (≈ 62 µg/mL) | > 1 | – | –
N=C(N)NCCC[C@H](NC(=O)[C@H](Cc1c[nH]c2ccccc12)NC(=O)[C@@H](N)CCCNC(=N)N)C(=O)NCc1ccccc1 (H-Arg-Trp-Arg-NHBn) | 120 | >200 | 132 (≈ 80 µg/mL) | 79 (≈ 47.9 µg/mL) | > 5 | – | –
